The text below walks through data of ChEMBL document CHEMBL3526015, “Metabolism of the c-Fos/activator protein-1 inhibitor T-5224 by multiple human UDP-glucuronosyltransferase isoforms” (Drug Metab Dispos, 2011).

Substrate in the data set: O=C(O)CCc1cc(C(=O)c2ccc(OC3CCCC3)cc2O)ccc1OCc1ccc2c(O)noc2c1
Nature of the data set: Drug metabolism assessed as human UGT1A8-mediated T-5224 hydroxyl O-glucuronide formation after 10 to 60 mins in presence of UDP-glucuronic acid by HPLC method. The data set is classed as ADME. The method, boiled down: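 Kinetics used recombinant UGT1A1, 1A3 or 1A8 (0.1 mg protein/mL) with T-5224 at 1–50 μM, 2 mM UDPGA and 60 min at 37°C, in triplicate. G2/G3 were measured by HPLC at 290 nm and fitted to a substrate-inhibition model (Vmax, Km, Ksi). UGT content was quantified by immunoblot, and kcat = Vmax/E0 was derived from it.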

B1: UDP-glucuronosyltransferase 1A8 (Homo sapiens) (protein)
chain: MARTGWTSPIPLCVSLLLTCGFAEAGKLLVVPMDGSHWFTMQSVVEKLILRGHEVVVVMPEVSWQLGKSLNCTVKTYSTSYTLEDLDREFMDFADAQWKAQVRSLFSLFLSSSNGFFNLFFSHCRSLFNDRKLVEYLKESSFDAVFLDPFDACGLIVAKYFSLPSVVFARGIACHYLEEGAQCPAPLSYVPRILLGFSDAMTFKERVRNHIMHLEEHLFCQYFSKNALEIASEILQTPVTAYDLYSHTSIWLLRTDFVLDYPKPVMPNMIFIGGINCHQGKPLPMEFEAYINASGEHGIVVFSLGSMVSEIPEKKAMAIADALGKIPQTVLWRYTGTRPSNLANNTILVKWLPQNDLLGHPMTRAFITHAGSHGVYESICNGVPMVMMPLFGDQMDNAKRMETKGAGVTLNVLEMTSEDLENALKAVINDKSYKENIMRLSSLHKDRPVEPLDLAVFWVEFVMRHKGAPHLRPAAHDLTWYQYHSLDVIGFLLAVVLTVAFITFKCCAYGYRKCLGKKGRVKKAHKSKTH
In general, Km refers to the substrate concentration at which the rate is half of its maximum. By Vmax is commonly meant the top rate of the reaction or transport when substrate is in excess. The term kcat denotes the number of substrate molecules converted per active site and unit of time at saturation. Usually kcat/Km stands for the turnover number divided by the Michaelis constant. Consider B1, for which the Km was found to be 6.05 µM, the maximal velocity (Vmax) was 0.000206 µmol/min, the turnover number (kcat) was 0.00184 s⁻¹ and the kcat/Km amounted to 303 M⁻¹ s⁻¹.
